697 NFkB inh = inhibitors of the PMA/ionomycin-induced NF-kB reporter in 697 B cells; 697 B-cell NF-kB luciferase reporter, 16 h; inhibition, % at 4 µM; 0.33% of 330,000 active; AID 435022; in the data active = inhibition above about 35%
XBP1 UPR activ = activators of adaptive arm of unfolded protein response (XBP1); activation, % at 20 µM; CHO-XBP1 luciferase reporter, IRE1-XBP1 UPR activation, luminescence; percent of tunicamycin response, DMSO as zero; 0.33% of 330,000 active;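 active = versus positive control, 20 µM dose yields 30% or more activation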;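 note: 100% = tunicamycin at 10 µg/mL and 0% = DMSO only wells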
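Assay system: CHO-XBP1 luciferase reporter cells; Schedule: 6 h treatment, 37 °C; Detection: glow luminescence from Steady-Glo reagent; Benchmarks: high control tunicamycin 10 µg/mL final, low control DMSO vehicle only.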
UPR CHOP act = activators of apoptotic arm of unfolded protein response (CHOP). CHO-CHOP luciferase reporter, UPR activation, luminescence; percent of tunicamycin response over DMSO baseline. activation, % at 10 µM. 0.34% of 330,000 active;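 active = at 10 µM dose, activation of 40% or more, normalized to positive control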;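 note: 100% = tunicamycin at 10 µg/mL and 0% = DMSO alone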
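Assay system: CHO cells with stable CHOP pathway luciferase reporter; Buffer or medium: F12 plus 10% serum; Times: 16-18 h cell attachment, then 6 h compound exposure, 37 °C; Signal: luciferase luminescence; Read-out basis: percent activation relative to tunicamycin control; Control set: tunicamycin high control, DMSO low control.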
Jurkat NFkB inh = inhibitors of the PMA/ionomycin-induced NF-kB reporter in Jurkat cells | 0.53% of 330,000 active | inhibition, % at 4 µM | PMA/ionomycin-induced NF-kB luciferase reporter, luminescence; in the data active = inhibition above about 50%
CRFR2-BP antag = CRF-BP/CRF-R2 complex antagonism; inhibition, % at 11.8 µM; 0.59% of 350,000 active; HEK293 CRF-R2/CRF-BP, CRF-induced calcium fluorescence;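 active = inhibition of the ligand-induced calcium signal above about 50% at the single tested concentration, limit read from the data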
UPR CHOP confirm = confirmation of apoptotic unfolded protein response (CHOP) activators; CHO-CHOP cells, CHOP-luciferase reporter luminescence; percent of tunicamycin response, DMSO as zero; shares compounds with UPR CHOP act; AID 463112; activation, % at 10 µM; 64% of 1,000 active; in the data active = activation above about 33%;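 note: 0% = DMSO wells and 100% = tunicamycin 10 µg/mL wells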
UPR XBP1 confirm = adaptive UPR (XBP1) activation, confirmed; activation, % at 20 µM; CHO-XBP1 IRE1-XBP1 luciferase reporter, luminescence; shares compounds with XBP1 UPR activ; 63% of 1,000 active;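 active = reporter signal at least 30% of the positive control's activation in two or more of four replicate wells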;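 note: plate controls were DMSO negative control for no effect and tunicamycin 10 µg/mL positive control for full effect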
* marks the source's active call; other numbers are inactive results; . = not tested or not shown. Rows were chosen to be rich in hits. Some 1.8% of all compounds tested hit in one or more screens of this group.

SMILES	697 NFkB inh	XBP1 UPR activ	UPR CHOP act	Jurkat NFkB inh	CRFR2-BP antag	UPR CHOP confirm	UPR XBP1 confirm
O=C(C[C@@H]1C/C=C/CC[C@H](Cc2ccc(F)cc2)C(=O)OCCNC1=O)N[C@H](CO)Cc1ccccc1	-23	0	0	16	-13	.	.
CCc1ccc(S(=O)(=O)/N=C2\C=C(Nc3cccc(C(=O)O)c3)C(=O)c3ccccc32)cc1	-35	0	4	3	33	.	.
COC(=O)c1nn(-c2ccc3c(c2)OCO3)cc1O	6	2	2	-35	-4	.	.
CN(C)c1ccc(NS(=O)(=O)c2cc3c4c(c2)CC(=O)N4CCC3)cc1	-5	-2	3	13	8	.	.
COc1ccc(CNC(=O)CSc2nnc3c(n2)[nH]c2ccc(C)cc23)cc1	13	2	1	1	8	.	.
CC1CCN(Cc2c(C(=O)N/N=C/c3ccc(C(C)(C)C)cc3)nnn2-c2nonc2N)CC1	-54	178*	202*	-5	4	50*	117*
Cc1ccc(NC(=O)COc2ccc(/C=C3/SC(=Nc4ccccc4)N(Cc4cccnc4)C3=O)cc2)cc1	11	63*	84*	22	-3	152*	60*
Cc1sc2nc(SCC(=O)N(C)c3ccccc3)n(C)c(=O)c2c1C	-25	-2	2	16	-13	.	.
CCC(=O)N1N=C(c2cccs2)CC1c1ccco1 (centres undefined)	6	-1	-3	5	12	.	.
Cc1nc(SCC(=O)Nc2ccc(F)cc2)c(C#N)c(C)c1CC(=O)c1ccc(Br)cc1	24	98*	57*	26	-5	35*	68*
COc1ccc(-c2cc(C(=O)Nc3cc(Br)ccc3O)no2)cc1	-98	5	1	-29	15	.	.
O=C(/C=C\c1cn(-c2ccccc2)nc1-c1ccccc1)Nc1nccs1	-7	106*	51*	-17	8	18	113*
O=c1oc(CCCO)cc2ccc(Br)cc12	15	3	2	0	16	.	.
CCc1cccc(CC)c1NC(=O)/C(C#N)=C/c1ccccc1C(F)(F)F	6	70*	71*	0	-23	72*	34*
CCC(CC)C(=O)Nc1ccc([N+](=O)[O-])cn1	8	-3	0	-12	-16	.	.
Cc1ccc(-c2nnc(-c3ccc(NC(=O)Cc4cccs4)cc3)o2)cc1	-10	142*	41*	-28	6	15	52*
Cc1ccc([C@H]2N[C@]3(CCCN(Cc4ccc(Cl)cc4)C3=O)[C@H]3C(=O)N(Cc4ccccc4)C(=O)[C@@H]23)cc1	.	.	.	.	-7	.	.
O=C(/C(=C\c1ccccc1)c1nc2ccccc2[nH]1)c1ccc(Cl)cc1	-123	53*	104*	-80	-4	267*	8
CCOc1ccc(-n2c(C)cc(C(=O)CCl)c2C)cc1	7	70*	244*	-4	9	621*	202*
Cc1[nH]c(C(=O)N/N=C/c2ccc(C(=O)O)cc2)c(C)c1C(=O)N/N=C/c1ccc(C(=O)O)cc1	10	-1	-1	-9	0	.	.
CCOc1ccccc1N=Cc1c(O)c2ccccc2oc1=O	-8	179*	162*	-3	-5	120*	125*
CCOC(=O)c1ccc(-c2ccc(/C=N/NC(=O)CN(c3cccc(C)c3)S(C)(=O)=O)o2)cc1	-77	115*	55*	-54	11	50*	48*
CCOC(=O)c1cc(NC(=O)c2ccc(Cl)cc2)c(=O)n2c1oc1ccc(Cl)cc12	2	39*	70*	17	12	8	45*
OCCNc1nc(Nc2ccc(Br)cc2)nc2ccccc12	-11	41*	76*	1	-17	60*	46*
CN(C)S(=O)(=O)c1ccc(N2CCCC2)c(C(=O)Nc2nc3ccccc3s2)c1	-30	76*	125*	-40	0	30	91*
SMILES	697 NFkB inh	XBP1 UPR activ	UPR CHOP act	Jurkat NFkB inh	CRFR2-BP antag	UPR CHOP confirm	UPR XBP1 confirm
C/C(CC(C)(C)C1CCCCC1)=N\NC(N)=S	18	69*	72*	30	-26	43*	31*
O=P(Cc1cccc2ccccc12)(c1ccccc1)c1ccccc1	.	.	.	.	-26	.	.
COc1ccc(C(=O)NC2CCN(CC(=O)Nc3cccc(OC)c3)CC2)cc1	9	-5	-1	7	1	.	.
N/C(=N\OC(=O)COc1ccc([N+](=O)[O-])cc1)c1ccncc1	-4	1	1	-20	-6	.	.
Cc1ccc(C)c(NC(=O)CN(C)C(=O)c2ccc(S(=O)(=O)N3CCCCCC3)cc2)c1	-20	1	-1	-3	7	.	.
COc1ccc(NC(=O)C(=O)N/N=C\c2ccc(CNC(=O)C(=O)Nc3ccc(C)c(C)c3)o2)c(OC)c1	6	50*	135*	9	32	41*	52*
CC(=O)Nc1ccc(C(=O)CCl)cc1	8	-9	-7	-8	18	.	.
O=c1oc(CCCO)cc2ccc(/C=C/c3cccc([N+](=O)[O-])c3)cc12	-15	78*	76*	-125	-9	10	33*
CCOC(=O)c1c2ccc(OCC(=O)N/N=C/c3ccc(C)cc3)cc2n2ccccc12	13	123*	158*	6	-30	61*	106*
Cc1ccc(C)c(N=Cc2c(O)c3ccccc3oc2=O)c1	3	55*	61*	1	-2	49*	46*
Oc1ccc(/C=N/Nc2nc(N3CCCC3)nc(N3CCCC3)n2)cc1O	-1	67*	257*	3	3	180*	44*
O=C(/C=C/c1ccco1)NC(=S)Nc1ccc(O)c(-c2nc3ccccc3s2)c1	-9	153*	106*	6	8	86*	287*
CC(C)NC(=O)C(c1ccc(F)cc1)N(C(=O)CCC(=O)Nc1ccccn1)C1CCCCC1 (centres undefined)	2	2	1	-18	1	.	.
Cc1ccc(Cc2cnc(NC(=O)/C(C#N)=C/c3ccc(-c4ccc([N+](=O)[O-])cc4)o3)s2)cc1	-11	136*	123*	-1	1	78*	166*
O=C(COC(=O)COc1ccccc1)NCc1ccc2c(c1)OCO2	4	-1	0	6	-3	.	.
N#CC1(NC(=O)COc2ccc(S(=O)(=O)N3CCCC3)cc2[N+](=O)[O-])CCCCC1	19	0	0	4	9	.	.
C=CCOc1ccc2cccc(/C=N/NC(=O)c3cc4cc([N+](=O)[O-])ccc4s3)c2c1	-19	47*	55*	-12	-26	32	45*

Assay outcomes deposited in PubChem BioAssay by Sanford-Burnham Center for Chemical Genomics.
